High-throughput results deposited in PubChem by Broad Institute.
Only some compounds are listed: those with a hit (about 3.2% of all), similar ones and a draw of the others.
rRNA inh HTS: inhibitors of bacterial rRNA selective over humanized ribosomes; 350,000 compounds, 1.6% hits; GFP signal change (wild-type ribosome), % (no concentration beside the values); E. coli WT GFP vs humanized-ribosome RFP mutants, fluorescence, 24 h; active compounds read low; DMSO median 0, no signal -100;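 active = significant combined selectivity score with lowered wild-type GFP, culture density cut under 30%, mutant RFP and density less affected; inactive = any of these conditions unmet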
DENV2 CPE rescue: inhibitors of DENV2 cytopathic effect; DENV2-infected cells, cytopathic effect rescue, plate reader; CPE inhibition, % at 9.99 µM; 350,000 compounds, 1.7% hits; AID 651640; in the data active = CPE inhibition above about 20%, passing the limit was not always enough; inconclusive = no clear call, values can overlap the other calls; tested in BHK-21 cells;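 also: 0% = median of neutral control wells and 100% = median of positive control wells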
PfHsp90 yeast 2: inhibits growth of yeast expressing Plasmodium falciparum Hsp90; AID 504621; S. cerevisiae expressing PfHsp90, BacTiter-Glo ATP, 48 h; yeast lacking PDR1 and PDR3 efflux regulators; 310,000 compounds, 0.32% hits; inhibition, % at 9.4 µM;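 active = every replicate shows inhibition above about 80%, whatever the replicate mean, limit read from the data; inconclusive = mean inhibition reaches the set limit but some replicate falls short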;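 also: 0% = DMSO neutral controls and 100% = 20 µM radicicol positive controls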
Cneo AK release: causes C. neoformans cell lysis | adenylate kinase release luminescence, 4 h; normalised: neutral wells 0, clomiphene wells 100 | lysis activity, % at 15 µM | 360,000 compounds, 0.2% hits | AID 651654;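 active = mean lysis activity across replicates of at least 80%, whatever share of replicates individually reach that level; inactive = mean lysis activity below 80%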
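Material: C. neoformans cells; Schedule: 4 h static compound exposure, 37 °C, read 1 h post-reagent; Measured by: adenylate kinase release luminescence; Read-out: signal increase indicating cell lysis; Controls: Clomiphene as positive lysis control.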
S100A4 inh HTS: inhibitors of human S100A4 binding to myosin IIA peptide; P26447; 360,000 compounds, 0.14% hits; inhibition, % at 10.7 µM; AID 652163; S100A4/TAMRA-MyoIIA peptide fluorescence polarization;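 active = mean inhibition of at least 70% across replicates, with every replicate also reaching that level; inconclusive = mean inhibition reaches 70% but some replicates fall short; inactive = mean inhibition below 70%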
Target sequence (P26447 whole entry, looked up): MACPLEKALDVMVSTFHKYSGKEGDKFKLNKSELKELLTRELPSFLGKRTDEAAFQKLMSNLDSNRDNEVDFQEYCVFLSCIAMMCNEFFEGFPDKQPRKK
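Assay system: human S100A4 monomer with TAMRA-labelled myosin IIA peptide / Buffer or medium: Calcium-containing HEPES buffer, pH 7.2 / Reagent: TAMRA-labelled myosin IIA heavy-chain peptide probe, 5 nM / Compound: one dose per compound / Timing: polarization read 5 min after assay mix addition, stable 5–60 min / Benchmarks: neutral control DMSO, positive control TFP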
AF4-AF9 inh: blocks AF4 peptide binding to human AF9; inhibition, % at 10 µM; P42568; AlphaScreen, biotin-AF4 peptide binding to FLAG-AF9; AID 651704; 350,000 compounds, 0.47% hits;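 active = every replicate reaching a set inhibition limit, whatever the replicate mean, cut at about 25% in these data; inconclusive = mean inhibition reaches that limit but some replicates miss it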;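 also: 0% = plate neutral control median and 100% = total signal loss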
Target sequence (P42568 whole entry, looked up): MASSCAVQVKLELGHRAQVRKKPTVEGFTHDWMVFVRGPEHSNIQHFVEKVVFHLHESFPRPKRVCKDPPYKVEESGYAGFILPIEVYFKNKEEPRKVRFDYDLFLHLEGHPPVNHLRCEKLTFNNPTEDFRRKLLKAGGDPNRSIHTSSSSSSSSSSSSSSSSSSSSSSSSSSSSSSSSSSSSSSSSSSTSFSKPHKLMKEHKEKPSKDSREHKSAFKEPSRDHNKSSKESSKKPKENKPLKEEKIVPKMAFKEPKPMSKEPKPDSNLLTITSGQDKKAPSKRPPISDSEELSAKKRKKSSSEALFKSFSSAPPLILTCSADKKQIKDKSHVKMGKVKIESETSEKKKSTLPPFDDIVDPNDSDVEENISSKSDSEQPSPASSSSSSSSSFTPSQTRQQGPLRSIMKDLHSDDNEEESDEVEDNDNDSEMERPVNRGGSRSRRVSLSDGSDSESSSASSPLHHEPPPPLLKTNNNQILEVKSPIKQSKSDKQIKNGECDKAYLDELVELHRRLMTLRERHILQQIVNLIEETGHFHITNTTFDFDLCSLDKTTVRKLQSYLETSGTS
The depositor's hits bear a star; ? = inconclusive; . = no result shown; ! = not confirmed by another sample.

SMILES | rRNA inh HTS | DENV2 CPE rescue | PfHsp90 yeast 2 | Cneo AK release | S100A4 inh HTS | AF4-AF9 inh
C[C@@H]1CN([C@@H](C)CO)C(=O)c2cc(NC(=O)Nc3ccc4c(c3)OCO4)ccc2O[C@H]1CN(C)S(C)(=O)=O | 3 | 3 | . | 0 | 2 | -1
COc1ccc(C(=O)Nc2ccccc2C(=O)O)cc1NC(=O)C(c1ccccc1)c1ccccc1 | -36* | 3 | 34 | . | 10 | -3
O=C(Cc1ccncc1)NCC[C@@H]1CC[C@@H](NC(=O)C2CCOCC2)[C@@H](CO)O1 | 2 | -11 | . | -2 | 102* | -1
Cc1cc(/C=C\c2ccccc2)nc2ccccc12 | -50 | 5 | -93 | . | -1 | 26*
Cc1ccc(-n2c(Cl)c(Cl)nc(Cl)c2=O)cc1 | . | . | 105* | . | . | .
COc1ccc2c3c([nH]c2c1)[C@H](CO)N(Cc1ccccn1)CC31CN(Cc2cccc(F)c2)C1 | -2 | . | . | . | . | .
O=C(C[C@H]1C[C@@H]2c3cc(NC(=O)CC4CC4)ccc3O[C@@H]2[C@H](CO)O1)NCc1ccccc1 | 0 | 98* | . | 0 | 8 | -1
CSc1cccc(NC(=O)CCNC(=O)c2ccco2)c1 | 1 | 8 | 1 | . | -37 | -3
CCC(O)(CC)C(=O)N/N=C/c1cc(Br)cc(Br)c1O | -21* | 11 | -19 | 1 | -3 | -2
S=c1[nH]nc(C2(c3ccccc3)CCCC2)o1 | -4 | -3 | -37 | . | -2 | 1
Cc1cc(C(=O)Nc2sc3c(c2C#N)CCC3)no1 | . | . | 11 | 1 | . | .
CC(=O)Nc1cc(-c2ccc(C(=O)NC3CC3)cc2)cn2c(-c3cccc(C(C)=O)c3)cnc12 | -3 | 1 | . | -1 | -11 | -2
COc1cc(C(=O)Nc2nc(-c3cccs3)cs2)cc(OC)c1OC | -30* | -4 | 8 | -2 | -5 | 5
O=C(/C=C/c1ccc(F)cc1)NC(=S)N1CCN(Cc2ccccc2)CC1 | -34* | 1 | 24 | 18 | -4 | 2
CN(C)C(=O)c1ccc(-c2ccccc2[C@@H]2[C@@H](C#N)N(C(=O)C3CCCCC3)[C@@H]2CO)cc1 | 4 | 1 | . | . | -1 | 2
COc1ccc(NC(=O)Nc2ccc3c(c2)C(=O)N([C@@H](C)CO)C[C@H](C)[C@@H](CN(C)S(=O)(=O)c2ccc(OC)cc2)O3)cc1 | 1 | -2 | . | 0 | -16 | 5
CCCN(C)C[C@H]1Oc2ncc(C#CC3(O)CCCC3)cc2C(=O)N([C@@H](C)CO)C[C@H]1C | 4 | 9 | . | -5 | -15 | 0
C=CCn1c(CCSCc2ccccc2)n[nH]c1=S | -1 | 2 | -11 | . | 1 | -1
C[C@@H]1CN([C@@H](C)CO)C(=O)c2cc(NC(=O)c3ccncc3)ccc2O[C@H]1CN(C)CC1CCCCC1 | 3 | -7 | . | 1 | -1 | -4
CC(C)C#Cc1ccc2c(c1)O[C@@H](CN(C)Cc1cccnc1)[C@H](C)CN([C@@H](C)CO)S2(=O)=O | -35 | -14 | . | 0 | 0 | 12
C[C@H](CO)N1C[C@H](C)[C@H](CN(C)Cc2ccncc2)Oc2ncc(C#Cc3ccccn3)cc2C1=O | 5 | -2 | . | 0 | 24 | -5
CN(C)S(=O)(=O)c1cccc(NC(=O)CSc2nc3ccccc3[nH]2)c1 | -26 | -5 | 3 | . | 0 | 0
CCNC(=O)N(CC)C[C@H]1N[C@@](C)(C(=O)OC)[C@H]2C(=O)N(C)C(=O)[C@@H]12 | -4 | 46* | -27 | 1 | -4 | -9
O=C(COC(=O)c1ccc(O)cc1O)NC12CC3CC(CC(C3)C1)C2 | -20 | -2 | 12 | -3 | 1 | 0
COc1ccc2c3c([nH]c2c1)[C@@H](CO)N(C(=O)c1cccnc1)CC31CN(C(=O)c2cccnc2)C1 | 3 | 0 | . | . | -9 | -1
SMILES | rRNA inh HTS | DENV2 CPE rescue | PfHsp90 yeast 2 | Cneo AK release | S100A4 inh HTS | AF4-AF9 inh
C[C@H]1CN([C@@H](C)CO)C(=O)c2cc(C3=CCCC3)cnc2O[C@H]1CN(C)C(=O)c1ccncc1 | 4 | -6 | . | . | -15 | -3
COc1cccc(S(=O)(=O)N2CCCCN3[C@@H](CO)[C@@H](c4ccc(C#CCC(C)C)cc4)[C@@H]3C2)c1 | -33 | -28 | . | 84* | -3 | 9
O=C(C[C@@H]1C[C@H]2c3cc(NC(=O)CC4CC4)ccc3O[C@H]2[C@H](CO)O1)NCc1ccncc1 | 5 | -8 | . | -6 | -2 | 0
COc1ccc(CN(C)C[C@@H]2Oc3ccc(NS(=O)(=O)c4cccs4)cc3C(=O)N([C@H](C)CO)C[C@H]2C)cc1 | 4 | 31* | . | . | 6 | 0
C[C@@H](c1ccccc1)N1C[C@H](COCc2ccccc2)Oc2cc(N3CC[C@H](N(C)C)C3)ccc2S1(=O)=O | -26 | ? | . | . | -5 | 26*
COc1ccc(CN(C)C[C@H]2Oc3ccc(NS(=O)(=O)c4cccs4)cc3C(=O)N([C@@H](C)CO)C[C@H]2C)cc1 | 3 | 16 | . | . | 16 | 0
CC[n+]1c(/C=C/N(C)c2ccccc2)oc2ccccc21 | -19* | -1 | 29 | -3 | -8 | 4
O=C(C[C@H]1CC[C@@H]2[C@H](COC[C@@H](O)CN2Cc2ccc(Cl)cc2)O1)NCCc1ccccc1 | -21*! | -1 | . | 0 | 0 | -1
CCN(C[C@H]1N[C@@](CC)(C(=O)OC)[C@H]2C(=O)N(C)C(=O)[C@@H]12)S(=O)(=O)c1ccc(OC)cc1 | 3 | 26* | 21 | -2 | -2 | -3
CN1CCN(C(=O)C[C@H]2C[C@H]3c4cc(NC(=O)Nc5ccc(C(F)(F)F)cc5)ccc4O[C@H]3[C@@H](CO)O2)CC1 | -50 | -1 | . | 3 | 16 | 17
Cc1ccc(C(=O)c2c[nH]c(C(=O)NCc3cccnc3)c2)cc1 | . | . | 2 | -4 | . | .
